Calls of active or inactive are those of the source. No cut-off for these calls is given here.
What was measured:
[1] = species on record: Rattus norvegicus; experiment: Potency index, ratio of antinociceptive activity of compound at 8 to 10 nmol, it to antinociceptive activity of morphine at 35 nmol, it in naive Wistar rat after 30 mins; format: functional
[2] = species on record: Rattus norvegicus; experiment: Antinociceptive activity in Wistar rat model of chronic constriction injury-induced neuropathic pain assessed as reduction in allodynia at 0.8 to 3.5 nmol after 30 mins by von Frey test; format: functional, organism-based
Outline: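 Rats underwent chronic constriction injury of the sciatic nerve. Seven days later, drug was given intrathecally as single injections at increasing doses. Allodynia was read by von Frey test 30 min after dosing and compared with vehicle-treated CCI rats.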

[3] = species on record: Rattus norvegicus; experiment: Antinociceptive activity in Wistar rat model of chronic constriction injury-induced neuropathic pain assessed as reduction in hyperalgesia at 0.8 to 3.5 nmol after 30 mins by cold plate test; format: functional, organism-based
Outline: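 Rats underwent chronic constriction injury of the sciatic nerve. Seven days later, drug was given intrathecally as single injections at increasing doses. Hyperalgesia was read by cold plate test 30 min after dosing and compared with vehicle-treated CCI rats.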

[4] = species on record: Rattus norvegicus; experiment: Antinociceptive activity in naive Wistar rat at 35 nmol, it after 2 hrs by tail flick test analysis; format: functional, organism-based
[5] = species on record: Rattus norvegicus; experiment: Antinociceptive activity in Wistar rat model of chronic constriction injury-induced neuropathic pain assessed as reduction in hyperalgesia at 3.5 nmol, it QD for 6 consecutive days by cols plate test; format: functional, organism-based
Outline: (§1)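 Rats with chronic constriction injury of the sciatic nerve, dosed intrathecally once daily for 6 consecutive days starting day 7 post-CCI. Allodynia measured by von Frey, hyperalgesia by cold plate. Doses: morphine 3.5 nmol, hybrids 0.8 or 1 nmol. Compared with vehicle-treated CCI rats and with morphine-treated CCI rats.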

[6] = species on record: Rattus norvegicus; experiment: Antinociceptive activity in Wistar rat model of chronic constriction injury-induced neuropathic pain assessed as reduction in allodynia at 3.5 nmol, it QD for 6 consecutive days by von Frey test; format: functional, organism-based; outline: as §1
[7] = test system: Rattus norvegicus; experiment: Antinociceptive activity in Wistar rat model of chronic constriction injury-induced neuropathic pain assessed as reduction in hyperalgesia at 3.5 nmol dosed on day7 after tolerance development with compound12 dosed at 0.8 nmol, it QD for 6 days by cold plate test; format: functional, organism-based
Outline: (§2)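 Cross-tolerance design in CCI rats: intrathecal dosing once daily for 6 days from day 7 post-CCI (morphine 3.5 nmol, hybrids 0.8 or 1 nmol). On day 7 of dosing (day 14 post-CCI), morphine-tolerant rats received a single hybrid dose and hybrid-tolerant rats received morphine 3.5 nmol. Read by von Frey or cold plate and compared with pretest, day 1 and day 6.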

[8] = target: Mu-type opioid receptor (Rattus norvegicus, UniProt P33535); experiment: Displacement of [3H]DAMGO from mu opioid receptor in rat brain membrane after 2 hrs; format: cell membranes
Outline: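 Rat brain membranes, with [3H]DAMGO as the MOR radioligand, measured as displacement binding. Values are means of 3–4 experiments.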

[9] = target: Mu-type opioid receptor (Cavia porcellus, UniProt P97266); experiment: Agonist activity at mu opioid receptor in guinea pig ileum assessed as inhibition of electrically-stimulated muscle contraction; format: tissue-based
Outline: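 Guinea pig ileum preparation used as the MOR-representative functional assay. Values are means of 3–4 experiments.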

[10] = target: Delta-type opioid receptor (Rattus norvegicus, UniProt P33533); experiment: Displacement of [3H]DSLET from delta opioid receptor in rat brain membrane after 2 hrs; format: cell membranes
Outline: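 Rat brain membranes, with [3H]DSLET as the DOR radioligand, measured as displacement binding. Values are means of 3–4 experiments.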

[11] = species on record: Rattus norvegicus; experiment: Antinociceptive activity in Wistar rat model of chronic constriction injury-induced neuropathic pain assessed as reduction in allodynia at 1 nmol, it QD for 6 consecutive days by von Frey test; format: functional, organism-based; outline: as §1
[12] = species on record: Rattus norvegicus; experiment: Antinociceptive activity in Wistar rat model of chronic constriction injury-induced neuropathic pain assessed as reduction in hyperalgesia at 1 nmol, it QD for 6 consecutive days by cols plate test; format: functional, organism-based; outline: as §1
[13] = test system: Rattus norvegicus; experiment: Antinociceptive activity in Wistar rat model of chronic constriction injury-induced neuropathic pain assessed as reduction in hyperalgesia at 1 nmol dosed on day7 after tolerance development with morphine dosed at 3.5 nmol, it QD for 6 days by cold plate test; format: functional, organism-based; outline: as §2
[14] = test system: Rattus norvegicus; experiment: Antinociceptive activity in Wistar rat model of chronic constriction injury-induced neuropathic pain assessed as reduction in allodynia at 1 nmol dosed on day7 after tolerance development with morphine dosed at 3.5 nmol, it QD for 6 days by von Frey test; format: functional, organism-based; outline: as §2
[15] = target: Delta-type opioid receptor (Mus musculus, UniProt P32300); experiment: Agonist activity at delta opioid receptor in mouse vas deferens assessed as inhibition of electrically-stimulated muscle contraction; format: tissue-based
Outline: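 Electrically stimulated mouse vas deferens, a DOR-representative tissue assay. Means of 3–4 experiments.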

[16] = species on record: Rattus norvegicus; experiment: Antinociceptive activity in naive Wistar rat at 10 nmol, it after 30 mins by tail flick test analysis; format: functional, organism-based
Outline: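 Naïve rats dosed intrathecally, compared with vehicle-treated naïve rats. Tail-flick latency read 30 min after administration.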

[17] = test system: Rattus norvegicus; experiment: Antinociceptive activity in Wistar rat model of chronic constriction injury-induced neuropathic pain assessed as reduction in hyperalgesia at 3.5 nmol dosed on day7 after tolerance development with compound13 dosed at 1 nmol, it QD for 6 days by cold plate test; format: functional, organism-based; outline: as §2
[18] = species on record: Rattus norvegicus; experiment: Antinociceptive activity in Wistar rat model of chronic constriction injury-induced neuropathic pain assessed as reduction in hyperalgesia at 1 nmol, it QD for 6 consecutive days measured on day-4 and day-5 by cold plate test relative to morphine; format: functional, organism-based; outline: as §1
[19] = target: Substance-P receptor (Homo sapiens, UniProt P25103); experiment: Displacement of [3H]SP from human NK1 receptor transfected in CHO cells by liquid scintillation counting method; format: cell-based
Outline: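 hNK1 receptor expressed in CHO cells, measured as [3H]SP displacement. Values are means of 3–4 experiments.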

[20] = test system: Rattus norvegicus; experiment: Potency index, ratio of antiallodynic effect of compound to antiallodynic effect of morphine in it dosed naive Wistar rat at 0.8 to 3.5 nmol after 30 mins by cold plate test; format: functional

Sequence of Mu-type opioid receptor (Rattus norvegicus, UniProt P33535) (P33535 whole entry): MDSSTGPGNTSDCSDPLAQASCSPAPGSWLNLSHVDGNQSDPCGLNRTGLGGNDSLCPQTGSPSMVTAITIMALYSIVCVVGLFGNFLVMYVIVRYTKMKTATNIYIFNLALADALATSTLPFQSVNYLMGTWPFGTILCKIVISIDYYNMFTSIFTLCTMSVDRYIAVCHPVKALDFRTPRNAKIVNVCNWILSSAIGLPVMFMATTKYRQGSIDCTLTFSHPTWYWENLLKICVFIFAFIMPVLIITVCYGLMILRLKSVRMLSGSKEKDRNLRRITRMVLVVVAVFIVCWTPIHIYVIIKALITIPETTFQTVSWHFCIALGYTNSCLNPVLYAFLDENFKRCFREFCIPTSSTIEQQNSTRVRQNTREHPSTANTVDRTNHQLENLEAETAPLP
Sequence of Delta-type opioid receptor (Mus musculus, UniProt P32300) (P32300 whole entry): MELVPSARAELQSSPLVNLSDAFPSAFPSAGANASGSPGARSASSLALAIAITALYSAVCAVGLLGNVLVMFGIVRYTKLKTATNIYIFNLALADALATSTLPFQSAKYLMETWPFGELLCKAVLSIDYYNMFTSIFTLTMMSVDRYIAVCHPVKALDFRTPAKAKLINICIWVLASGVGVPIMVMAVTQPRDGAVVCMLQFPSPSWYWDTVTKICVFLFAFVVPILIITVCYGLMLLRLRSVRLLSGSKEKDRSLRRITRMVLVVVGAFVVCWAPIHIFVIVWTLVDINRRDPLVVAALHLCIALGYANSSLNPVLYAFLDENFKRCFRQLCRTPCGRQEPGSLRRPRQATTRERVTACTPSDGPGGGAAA
Sequence of Mu-type opioid receptor (Cavia porcellus, UniProt P97266) (P97266 whole entry): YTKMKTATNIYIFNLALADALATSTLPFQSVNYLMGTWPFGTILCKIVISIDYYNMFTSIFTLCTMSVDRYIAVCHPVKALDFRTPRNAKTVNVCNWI
Sequence of Delta-type opioid receptor (Rattus norvegicus, UniProt P33533) (P33533 whole entry): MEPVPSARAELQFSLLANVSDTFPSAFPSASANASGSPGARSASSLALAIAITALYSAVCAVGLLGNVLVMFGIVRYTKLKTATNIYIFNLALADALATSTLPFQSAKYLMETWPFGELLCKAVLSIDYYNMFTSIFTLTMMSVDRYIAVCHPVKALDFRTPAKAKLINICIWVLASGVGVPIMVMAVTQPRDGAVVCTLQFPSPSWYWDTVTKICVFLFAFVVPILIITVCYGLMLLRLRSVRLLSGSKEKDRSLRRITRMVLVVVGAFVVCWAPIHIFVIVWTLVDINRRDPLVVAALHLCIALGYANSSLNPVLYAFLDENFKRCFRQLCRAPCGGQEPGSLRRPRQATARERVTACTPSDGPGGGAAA
Sequence of Substance-P receptor (P25103 whole entry): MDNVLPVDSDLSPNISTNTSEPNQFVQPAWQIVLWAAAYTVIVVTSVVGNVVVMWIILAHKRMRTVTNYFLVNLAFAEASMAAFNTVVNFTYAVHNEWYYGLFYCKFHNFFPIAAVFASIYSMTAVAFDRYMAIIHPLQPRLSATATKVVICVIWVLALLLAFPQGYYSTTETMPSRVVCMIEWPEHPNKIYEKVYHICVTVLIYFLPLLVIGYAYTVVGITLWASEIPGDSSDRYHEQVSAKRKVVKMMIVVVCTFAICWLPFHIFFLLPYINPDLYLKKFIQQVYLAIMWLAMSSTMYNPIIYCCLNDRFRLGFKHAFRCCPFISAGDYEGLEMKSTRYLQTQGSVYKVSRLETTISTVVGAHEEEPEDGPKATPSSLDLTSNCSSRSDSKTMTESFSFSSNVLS

SMILES | Ratio [1] | Activity [2] | Activity [3] | Activity [4] | Activity [5] | Activity [6] | Activity [7] | Ki [8] [µM] | IC50 [9] [µM] | Ki [10] [µM] | Activity [11] | Activity [12] | Activity [13] | Activity [14] | IC50 [15] [µM] | Activity [16] | Activity [17] | Activity [18] | Ki [19] [µM] | Ratio [20]
CN1CC[C@]23c4c5ccc(O)c4O[C@H]2[C@@H](O)C=C[C@H]3[C@H]1C5 [MORPHINE] | 3.5 | Active | Active | Active | Active | inactive | Active | – | – | – | – | – | – | – | – | – | – | – | – | –
Cc1cc(O)cc(C)c1C[C@H](N)C(=O)N[C@H](CCCNC(=N)N)C(=O)N[C@H]1Cc2ccccc2CN(CCC(=O)N(C)[C@@H]2CCN(C(=O)c3cc(C(F)(F)F)cc(C(F)(F)F)c3)C[C@@H]2c2ccccc2)C1=O | 3.5 | Active | Active | – | – | inactive | – | 0.00182 | 0.013 | 0.0112 | inactive | inactive | Active | Active | 0.0126 | Active | Active | Active | 0.0014 | 3.5
Cc1cc(O)cc(C)c1C[C@H](N)C(=O)N[C@H](CCCNC(=N)N)C(=O)N[C@@H](Cc1ccccc1)C(=O)N[C@@H](CCCCN)C(=O)N1CC[C@@H](C(=O)N(C)Cc2cc(C(F)(F)F)cc(C(F)(F)F)c2)[C@H](c2ccccc2)C1 | – | – | – | – | – | – | – | 0.0398 | 0.658 | 0.339 | – | – | – | – | 0.349 | – | – | – | 0.0012 | –
Cc1cc(O)cc(C)c1C[C@H](N)C(=O)N[C@H](CCCNC(=N)N)C(=O)N[C@@H](Cc1ccccc1)C(=O)N[C@@H](CCCCN)C(=O)N1CCN([C@@H]2CCN(C(=O)c3cc(C(F)(F)F)cc(C(F)(F)F)c3)C[C@@H]2c2ccccc2)CC1 | – | – | – | – | – | – | – | 0.00991 | 0.137 | 0.533 | – | – | – | – | 0.384 | – | – | – | 0.00099 | –
Cc1cc(O)cc(C)c1C[C@H](N)C(=O)N[C@H](CCCNC(=N)N)C(=O)N[C@@H](Cc1ccccc1)C(=O)N[C@@H](CCCCN)C(=O)N(C)[C@@H]1CCN(C(=O)c2cc(C(F)(F)F)cc(C(F)(F)F)c2)C[C@@H]1c1ccccc1 | – | – | – | – | – | – | – | 0.054 | 0.0702 | > 1 | – | – | – | – | 0.814 | – | – | – | 0.0011 | –

From ChEMBL document CHEMBL3779864, “Dual Alleviation of Acute and Neuropathic Pain by Fused Opioid Agonist-Neurokinin 1 Antagonist Peptidomimetics” (ACS Med Chem Lett, 2015)
